ChEMBL document CHEMBL1641390, “Structure and cytotoxicity of diterpenoids from Isodon eriocalyx” (J Nat Prod, 2010)

Columns and labels:
Format in all cases: functional, cell-based
[1] = tested on: HT-29; assay: Cytotoxicity against human HT-29 cells after 72 hrs by sulforhodamine B assay; details: HT-29, 72 h
In short: (§1)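 Cells plated 24 h, then exposed to five concentrations in duplicate for 72 h at 37 °C, 5% CO2. Saline vehicle control. TCA-fixed, SRB-stained, dye solubilized in 10 mM Tris, A510 read. Inhibition relative to control, expressed as IC50.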

[2] = tested on: SK-OV-3; assay: Cytotoxicity against human SKOV3 cells after 72 hrs by sulforhodamine B assay; details: SK-OV-3, 72 h
In short: as §1, with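 “HT-29 and SK-OV-3 (ATCC) grown in McCoy's 5a, BEL-7402 (Shanghai Cell Bank) in RPMI 1640, all with 10% FBS. Cells” for “Cells”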

[3] = tested on: Bel-7402; assay: Cytotoxicity against human Bel7402 cells after 72 hrs by sulforhodamine B assay; details: Bel-7402, 72 h
In short: as §1, with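 “HT-29 and SK-OV-3 (ATCC) grown in McCoy's 5a, BEL-7402 (Shanghai Cell Bank) in RPMI 1640, all with 10% FBS. Cells” for “Cells”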

Structure (SMILES) | IC50 [1] [µM] | IC50 [2] [µM] | IC50 [3] [µM]
C=C(C=O)[C@@H]1CCC2=C(C1)C(=O)[C@@H](O)[C@@H]1C(C)(C)[C@H](O)CC[C@@]21C [ERIOCASIN B] | > 10 | > 10 | > 10
C=C1C(=O)[C@]23C[C@H]1CC[C@H]2[C@]12CCC[C@@](C)(COC(C)=O)[C@H]1[C@H](O)[C@]3(O)OC2 [LONGIKAURIN C] | 2.1 | 3.3 | 2.9
C=C1C(=O)[C@@]23[C@H](O)C[C@@H]4C(C)(C)CC[C@H](O)[C@@]4(COC(C)=O)[C@@H]2CC[C@@H]1[C@H]3O [HENRYIN] | 6 | 5.9 | > 10
C=C1C(=O)[C@@]23C[C@H]1C[C@H]1O[C@H](O)[C@@H]4[C@](C)(COC(C)=O)CC[C@@H](OC2=O)[C@@]4(CO)[C@H]13 [MAOESIN A] | > 10 | > 10 | > 10
C=C1C(=O)[C@]23C[C@H]1CC[C@H]2[C@@]12CO[C@]3(O)[C@@H](O)[C@@H]1[C@](C)(COC(C)=O)CC[C@@H]2OC(C)=O [EFFUSANIN D] | 5.9 | 9.1 | > 10
C=C(C=O)[C@@H]1CC[C@@H]2[C@@H](C1)C(=O)[C@@H](O)[C@@H]1[C@](C)(COC(C)=O)[C@@H](OC(C)=O)C[C@H](O)[C@@]21C | > 10 | 5.1 | > 10
COc1cccc2c1C(=O)c1c(O)c3c(c(O)c1C2=O)C[C@@](O)(C(=O)CO)C[C@@H]3O[C@H]1C[C@H](N)[C@H](O)[C@H](C)O1 [DOXORUBICIN] | – | 0.17 | 0.067
C=C1C(=O)[C@]23C[C@H]1C[C@@H](O)[C@H]2[C@]12CC[C@H](OC(C)=O)[C@@](C)(COC(C)=O)[C@H]1[C@H](O)[C@]3(O)OC2 [MAOESIN C] | > 10 | > 10 | > 10
C=C(C=O)[C@@H]1CC[C@@H]2[C@@H](C1)C(=O)[C@@H](O)[C@@H]1[C@](C)(COC(C)=O)[C@@H](OC(C)=O)CC[C@]12C | > 10 | > 10 | > 10
CC(=O)OC[C@]1(C)C(OC(C)=O)CC[C@]23CO[C@@](O)(C[C@@H]21)[C@]12C(=O)C4(CCC45C(=O)[C@]46[C@H](O)[C@H]5CC[C@H]4[C@]45CCC(OC(C)=O)[C@@](C)(COC(C)=O)[C@H]4C[C@]6(O)OC5)[C@H](CC[C@@H]31)[C@H]2O (stereo partly drawn) [MAOECRYSTAL M] | > 10 | 7 | 6
C=C1C(O)[C@]23C[C@H]1CC[C@H]2[C@@]1(C)[C@H]([C@H](OC(C)=O)C3=O)[C@](C)(COC(C)=O)CC[C@@H]1O (stereo partly drawn) [MAOESIN E] | > 10 | > 10 | > 10
C=C(CO)[C@@H]1C[C@@H](OC(C)=O)[C@@H]2[C@@H](C1)C(=O)[C@@H](O)[C@@H]1C(C)(C)CCC[C@@]21C [ERIOCASIN E] | > 10 | > 10 | > 10
C=C1[C@H]2C[C@@H](O)C3(C(=O)C[C@@H]4[C@](C)(COC(C)=O)CCC[C@@]4(C)[C@@H]3C2)[C@@H]1O [ERIOCATISIN A] | > 10 | > 10 | > 10
C=C(C=O)[C@@H]1CC[C@@H]2[C@@H](C1)C(=O)[C@@H](O)[C@@H]1[C@](C)(COC(C)=O)[C@@H](O)CC[C@]12C [ERIOCASIN C] | > 10 | > 10 | > 10
C=C1C(=O)[C@@]23C[C@H]1C[C@H]1OC(O)[C@@H]4[C@](C)(COC(C)=O)[C@H](OC(C)=O)C[C@@H](OC2=O)[C@@]4(CO)[C@H]13 (stereo partly drawn) | > 10 | > 10 | > 10
C=C1C(=O)[C@]23C[C@H]1CC[C@H]2[C@@]12CO[C@@]3(O)[C@@H](OC(C)=O)[C@@H]1[C@@](C)(COC(C)=O)CC[C@H]2OC(C)=O [MAOECRYSTAL R] | 2.4 | 3 | 4
C=C1C(=O)[C@@]23[C@@H]4C[C@@H]5C(C)(C)CC[C@H](O)[C@@]5(C(OC)O4)[C@@H]2CC[C@@H]1[C@H]3O (stereo partly drawn) [KAMEBACETAL A] | 9.8 | 4.7 | > 10
C=C1C(=O)[C@]23C[C@H]1CC[C@H]2[C@@]12CO[C@@]3(O)[C@@H](O)[C@@H]1C(C)(C)CC[C@@H]2OC(C)=O [EFFUSANIN B] | 4.1 | 2.1 | 7.3
C=C(C=O)[C@@H]1CC[C@@H]2[C@@H](C1)C(=O)[C@@H](O)[C@@H]1[C@](C)(COC(C)=O)CC[C@H](O)[C@@]21C [ERIOCASIN D] | > 10 | 5.7 | > 10
C=C1C(=O)[C@]23C[C@H]1CC[C@H]2[C@]12CC[C@H](OC(C)=O)[C@@](C)(COC(C)=O)[C@H]1[C@H](O)[C@]3(O)OC2 [MAOECRYSTAL J] | 4.2 | 9.8 | > 10
C=C1C(OC(C)=O)[C@]23C[C@H]1CC[C@H]2[C@@]1(CC[C@H](OC(C)=O)[C@@](C)(COC(C)=O)[C@H]1C=O)COC3=O (stereo partly drawn) [MAOESIN F] | > 10 | > 10 | > 10
C=C1C(=O)[C@]23C[C@H]1C=C[C@H]2[C@]12CC[C@H](OC(C)=O)[C@@](C)(COC(C)=O)[C@H]1[C@H](O)[C@]3(O)OC2 [MAOESIN D] | 7.3 | > 10 | > 10
C=C(C=O)[C@@H]1CC[C@@H]2[C@@H](C1)C(=O)[C@@H](O)[C@@H]1C(C)(C)[C@H](O)CC[C@@]21C | 8.1 | 7.3 | > 10
